The values that follow come from ChEMBL document CHEMBL2429803, “Animal toxicity of hairpin pyrrole-imidazole polyamides varies with the turn unit” (J Med Chem, 2013).

The test system of data set [1] is Mus musculus. Put plainly: Acute toxicity in C57BL/6J mouse assessed as lesions in GI tract at 1 to 10 mg/kg, sc after 9 days. On the set-up: dose 1-10 mg/kg, route subcutaneous. It is filed as organism-based, Gastrointestinal tract. The settings on record: in vivo, 216 h. Summed up:
(§1)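 Male C57BL/6J mice, 8 weeks old, received a single sc dose (1, 3 or 10 mg/kg in 25% DMSO/saline, n = 4 per group) and were sacrificed after 9 days. Two representative animals per group were fixed in 10% formalin. Cecum, duodenum, heart, ileum, kidney, liver, lung, pancreas, spleen and stomach were examined blind by a veterinary pathologist and lesions graded mild, moderate or severe.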

For data set [2], the system named is Mus musculus. Put plainly: Acute toxicity in C57BL/6J mouse assessed as moderate atypical tubular regeneration in kidney at 3 mg/kg, sc after 9 days. It counts as organism-based. Set-up: dose 3 mg/kg, route subcutaneous. The following applies: in vivo, 216 h. Summed up: as §1
The test system of data set [3] is Mus musculus. Put plainly: Acute toxicity in C57BL/6J mouse assessed as diffuse hepatocellular necrosis and apoptosis at 10 mg/kg, sc after 9 days. It counts as organism-based. On the set-up: dose 10 mg/kg, route subcutaneous. The settings on record: in vivo, 216 h. A digest of the protocol:
as §1

Data set [4] concerns Mus musculus. Put plainly: Acute toxicity in C57BL/6J mouse assessed as lesions in pancreas at 1 to 10 mg/kg, sc after 9 days. Set-up: dose 1-10 mg/kg, route subcutaneous. The settings on record: in vivo, 216 h. It counts as organism-based. A digest of the protocol: as §1
For data set [5], the system named is Mus musculus. The experiment in a line: Toxicity in C57BL/6J mouse assessed as morbidity at 1 mg/kg, sc administered every 3 days for a cycle of 3 injections. It counts as organism-based. On the set-up: dose 1 mg/kg, route subcutaneous. The settings on record: in vivo, 72 h. A digest of the protocol: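 Male C57BL/6J mice, 3 per group, given 1 mg/kg sc every 3 days. Weight recorded on injection days. Watched for signs of duress. Humane end point was visible duress or weight loss over 15% of starting body weight.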

Data set [6] relates to Mus musculus. Put plainly: Acute toxicity in C57BL/6J mouse assessed as diffuse hepatocellular necrosis and apoptosis at 10 mg/kg, sc after 9 days. The settings on record: in vivo, 216 h.
In data set [7] the test system is Mus musculus. The experiment in a line: Acute toxicity in C57BL/6J mouse assessed as lesions in lungs at 1 to 10 mg/kg, sc after 9 days. It is filed as organism-based. On the set-up: dose 1-10 mg/kg, route subcutaneous. The settings on record: in vivo, 216 h. A digest of the protocol:
as §1

Data set [8] in a line: Metabolic stability in mouse liver microsomes after 1 hr by LC/MS/MS analysis. It is filed as ADME, Microsome. The settings on record: read-out: Stability. Summed up: (§2)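 Compound incubated at 37 °C for 60 min with 1 mg/mL human or mouse liver microsomes in 100 mM KH2PO4, 3 mM MgCl2, pH 7.4, with 2 mM NADPH or without it. Stopped with ice-cold methanol, then precipitate removed. Analyzed by LC/MS/MS as % remaining versus time zero. Duplicates.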
Background: Microsomes from liver hold many membrane-bound enzymes, among them those of drug oxidation.

The subject of data set [9] is Mus musculus. Put plainly: Acute toxicity in C57BL/6J mouse assessed as acute morbidity at 10 mg/kg, sc after 9 days. On the set-up: dose 10 mg/kg, route subcutaneous. It is filed as organism-based. The following applies: in vivo, 216 h. A digest of the protocol:
(§3)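 Male C57BL/6J mice, 8 weeks old, were acclimated 3 days and then given a single sc injection of 1, 3 or 10 mg/kg in 25% DMSO/saline vehicle (up to 200 μL), n = 4 per group. Weight, behaviour and appearance were monitored daily for 9 days before sacrifice. The humane end point was visible duress or weight loss over 15% of the original.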

Data set [10] relates to Mus musculus. Put plainly: Acute toxicity in C57BL/6J mouse assessed as weight loss at 10 mg/kg, sc after 9 days. It is filed as organism-based. Set-up: dose 10 mg/kg, route subcutaneous. The settings on record: in vivo, 216 h. Summed up: as §3
For data set [11], the system named is Mus musculus. Put plainly: Toxicity in C57BL/6J mouse assessed as mild tubular attenuation in kidney at 1 mg/kg, sc administered every 3 days for a cycle of 3 injections measured 2 days post last injection. It counts as organism-based. On the set-up: dose 1 mg/kg, route subcutaneous. The following applies: in vivo, 48 h. A digest of the protocol:
(§4)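 Male C57BL/6J mice, 8 weeks old, given 1 mg/kg sc every 3 days for three injections and sacrificed 2 days after the last one. Two mice per group fixed in 10% formalin. A veterinary pathologist, blinded, examined cecum, duodenum, heart, ileum, kidney, liver, lung, pancreas, spleen and stomach. Lesions graded mild, moderate or severe.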

Data set [12] is described as follows: Metabolic stability in human liver microsomes after 1 hr by LC/MS/MS analysis in presence of NADPH. The settings on record: read-out: Stability. It is filed as ADME, Microsome. Summed up: as §2
The test system of data set [13] is Mus musculus. The experiment in a line: Acute toxicity in C57BL/6J mouse assessed as mild lymphoid apoptosis in white pulp of spleen at 10 mg/kg, sc after 9 days. It is filed as organism-based. On the set-up: dose 10 mg/kg, route subcutaneous. The following applies: in vivo, 216 h. Summed up:
as §1

In data set [14] the test system is Mus musculus. Put plainly: Acute toxicity in C57BL/6J mouse assessed as lesions in heart at 1 to 10 mg/kg, sc after 9 days. Set-up: dose 1-10 mg/kg, route subcutaneous. The settings on record: in vivo, 216 h. It counts as organism-based. A digest of the protocol:
as §1

Data set [15] relates to Mus musculus. The experiment in a line: Toxicity in C57BL/6J mouse assessed as weight loss at 1 mg/kg, sc administered every 3 days for a cycle of 3 injections. It is filed as organism-based. On the set-up: dose 1 mg/kg, route subcutaneous. The following applies: in vivo, 72 h. Summed up: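 8-week-old male C57BL/6J mice, acclimated 3 days, groups of three, dosed sc in 25% DMSO/saline vehicle once every 3 days, sacrificed 2 days after the last injection. Body weight recorded on injection days and at end point; humane end point set at visible duress or >15% loss of original body weight.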

For data set [16], the system named is Mus musculus. The experiment in a line: Toxicity in C57BL/6J mouse assessed as epithelial necrosis and apoptosis in kidney at 1 mg/kg, sc administered every 3 days for a cycle of 3 injections measured 2 days post last injection. It counts as organism-based. Set-up: dose 1 mg/kg, route subcutaneous. The following applies: in vivo, 48 h. A digest of the protocol:
as §4

The test system of data set [17] is Mus musculus. Put plainly: Toxicity in C57BL/6J mouse assessed as karyomegaly in kidney at 1 mg/kg, sc administered every 3 days for a cycle of 3 injections measured 2 days post last injection. It is filed as organism-based. On the set-up: dose 1 mg/kg, route subcutaneous. The following applies: in vivo, 48 h. Summed up: as §4
Data set [18] relates to Mus musculus. The experiment in a line: Toxicity in C57BL/6J mouse assessed as mild multifocal hepatocellular necrosis and apoptosis in liver at 1 mg/kg, sc administered every 3 days for a cycle of 3 injections measured 2 days post last injection. The settings on record: in vivo, 48 h. It is filed as organism-based. Set-up: dose 1 mg/kg, route subcutaneous. A digest of the protocol:
as §4

A short description of data set [19]: Metabolic stability in mouse liver microsomes after 1 hr by LC/MS/MS analysis in presence of NADPH. It is filed as ADME, Microsome. The following applies: read-out: Stability. Summed up: as §2
Data set [20] concerns Mus musculus. The experiment in a line: Acute toxicity in C57BL/6J mouse assessed as tubular epithelial necrosis and apoptosis in kidney at 3 mg/kg, sc after 9 days. It is filed as organism-based. On the set-up: dose 3 mg/kg, route subcutaneous. The following applies: in vivo, 216 h. Summed up:
as §1

Data set [21] relates to Mus musculus. The experiment in a line: Acute toxicity in C57BL/6J mouse assessed as lesions in stomach at 1 to 10 mg/kg, sc after 9 days. It counts as organism-based. On the set-up: dose 1-10 mg/kg, route subcutaneous. The following applies: in vivo, 216 h. Summed up: as §1
Data set [22] in a line: Metabolic stability in human liver microsomes after 1 hr by LC/MS/MS analysis. It counts as ADME, Microsome. The following applies: read-out: Stability. Summed up: as §2

For `CN(CCCNC(=O)c1cccc(C(=O)O)c1)CCCNC(=O)c1cc(NC(=O)c2cc(NC(=O)c3cc(NC(=O)c4nc(NC(=O)C[C@@H](N)CNC(=O)c5cc(NC(=O)c6cc(NC(=O)c7cc(NC(=O)c8nccn8C)cn7C)cn6C)cn5C)cn4C)cn3C)cn2C)cn1C`, the Activity entry in the data set with Mus musculus [1] is given as “Non-toxic”; in the data set on Mus musculus [2], “Toxic”; with Mus musculus [3], “Toxic”; in the data set on Mus musculus [4], “Non-toxic”; in the data set with Mus musculus [5] it was “Non-toxic”; in the data set on Mus musculus [6], “Toxic”. For the same compound, the Activity result with Mus musculus [7] is recorded as “Non-toxic”; with Mus musculus [9], “Toxic”; in the data set on Mus musculus [10], “Toxic”; in the data set on Mus musculus [11], “Toxic”; in the data set with Mus musculus [13], “Toxic”; with Mus musculus [14], “Non-toxic”. In addition, the Activity result was “Non-toxic” in the data set on Mus musculus [15]; “Toxic” in the data set with Mus musculus [16]; “Toxic” in the data set with Mus musculus [17]; “Toxic” in the data set with Mus musculus [18]; “Toxic” in the data set on Mus musculus [20]; “Non-toxic” with Mus musculus [21]. Moreover, the remaining at 1 h in [8], in data set [12], in data set [19] and in data set [22] was > 90% in each case.
